pIC50: −log10 of the molar value. Activity calls are given as the source filed them. The calls are words filed in the database; no cut-off is given here.
Columns and labels:
Histone deacetylase 1 [1] = molecular target: T1, Histone deacetylase 1 (Homo sapiens, UniProt Q13547); assay: Inhibition of human HDAC1 using RHKKAc as substrate by fluorescence assay
Homo sapiens = species: Homo sapiens; assay: Selectivity ratio of IC50 for human HDAC1 to IC50 for human HDAC6
Summary of the method: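 HDAC1 and HDAC6 IC50s are each the mean of two experiments.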

[2] = molecular target: T2, Protein deacetylase HDAC6 (Homo sapiens, UniProt Q9UBN7); assay: Inhibition of human HDAC6 using RHKKAc as substrate by fluorescence assay
T2 sequence (Q9UBN7 whole entry): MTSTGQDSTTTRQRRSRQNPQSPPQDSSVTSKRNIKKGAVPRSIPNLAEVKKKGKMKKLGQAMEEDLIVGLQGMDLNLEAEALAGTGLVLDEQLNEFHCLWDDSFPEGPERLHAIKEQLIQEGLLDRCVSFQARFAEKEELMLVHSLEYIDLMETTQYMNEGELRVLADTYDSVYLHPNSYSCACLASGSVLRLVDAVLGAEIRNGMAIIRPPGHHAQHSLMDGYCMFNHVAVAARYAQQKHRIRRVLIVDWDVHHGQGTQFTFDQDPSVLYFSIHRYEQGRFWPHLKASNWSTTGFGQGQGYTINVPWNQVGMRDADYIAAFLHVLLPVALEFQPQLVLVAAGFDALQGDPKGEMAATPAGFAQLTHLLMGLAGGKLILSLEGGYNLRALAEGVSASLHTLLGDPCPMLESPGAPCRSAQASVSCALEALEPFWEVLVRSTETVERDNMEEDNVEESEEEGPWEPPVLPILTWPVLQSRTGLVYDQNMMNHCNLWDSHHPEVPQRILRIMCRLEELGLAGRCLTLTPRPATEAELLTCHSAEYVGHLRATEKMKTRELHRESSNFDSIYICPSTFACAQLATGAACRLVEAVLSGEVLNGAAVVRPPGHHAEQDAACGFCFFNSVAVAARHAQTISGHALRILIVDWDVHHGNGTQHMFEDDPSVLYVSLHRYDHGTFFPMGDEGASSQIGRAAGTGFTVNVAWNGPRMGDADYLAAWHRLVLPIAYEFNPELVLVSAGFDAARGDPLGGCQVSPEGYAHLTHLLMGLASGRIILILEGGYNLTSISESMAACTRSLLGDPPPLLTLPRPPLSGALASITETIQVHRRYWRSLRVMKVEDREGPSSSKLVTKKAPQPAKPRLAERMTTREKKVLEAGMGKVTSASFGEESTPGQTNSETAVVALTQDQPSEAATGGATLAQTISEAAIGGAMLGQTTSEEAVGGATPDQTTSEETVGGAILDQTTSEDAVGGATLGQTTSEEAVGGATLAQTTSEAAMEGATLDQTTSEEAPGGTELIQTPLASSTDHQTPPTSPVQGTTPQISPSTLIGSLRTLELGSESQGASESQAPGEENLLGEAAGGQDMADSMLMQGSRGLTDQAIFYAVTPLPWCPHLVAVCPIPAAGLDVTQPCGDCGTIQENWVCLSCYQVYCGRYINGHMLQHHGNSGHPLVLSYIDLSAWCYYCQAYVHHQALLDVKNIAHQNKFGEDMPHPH

[3] = Metabolic stability in human liver microsomes assessed as parent compound remaining at 60 mins in presence of NADPH; type: ADME, microsome; conditions: read-out: Stability
Summary of the method: (§1)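 Incubated in pooled liver microsomes (human or mouse as per line) with NADPH cofactor; all tests run in duplicate.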

[4] = Metabolic stability in mouse liver microsomes assessed as parent compound remaining at 60 mins in presence of NADPH; type: ADME, microsome; conditions: read-out: Stability; summary of the method: as §1
[5] = Half life in human liver microsomes in presence of NADPH; type: ADME, microsome; summary of the method: as §1
[6] = Half life in mouse liver microsomes in presence of NADPH; type: ADME, microsome; summary of the method: as §1
Liver [7] = assay: Prodrug conversion in human liver microsomes assessed as N-[5-(5,6-Dichloro-1H-indol-1-yl)pentyl]-2-mercaptoacetamide formation measured over 60 mins; type: ADME, microsome
Summary of the method: (§2)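 Disulfide prodrug incubated with pooled human or mouse liver microsomes, with the released free mercaptoacetamide measured over time. Percent released is taken as the measured thiol concentration divided by twice the initial prodrug concentration.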

Liver [8] = assay: Prodrug conversion in mouse liver microsomes assessed as N-[5-(5,6-Dichloro-1H-indol-1-yl)pentyl]-2-mercaptoacetamide formation measured over 60 mins; type: ADME, microsome; summary of the method: as §2
[9] = molecular target: T3, Protein deacetylase HDAC6 (Homo sapiens) (UniProt Q9UBN7); assay: Inhibition of HDAC6 in HEK293 cells assessed as induction of tubulin acetylation after 24 hrs by Western blot method; type: cell-based
T3 sequence (whole entry): T2 sequence (Q9UBN7 whole entry)
Summary of the method: (§3)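 HEK293 cells are treated with compound, and acetylated tubulin and histone H3 are detected by Western blot with GAPDH as loading control. Each blot carries a tubastatin 10 µM positive control and a DMSO or medium negative control.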

Mus musculus = assay: In vivo inhibition of HDAC6 in C57Bl/6J mouse assessed as increase in tubulin acetylation in cerebral cortex at 20 mg/kg, ip first dose administered in evening followed by second dose in next day morning measured 6 hrs post last dose by Western blot method relative to vehicle-treated control; type: functional; design: scale not given: the % may be the effect or the level left
Summary of the method: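 Mice (n=3) are dosed 20 mg/kg IP at 18:00, then dosed again at 20 mg/kg at 10:00 the next morning, and killed 6 h later. Cortex is taken for Western blot of acetyl-tubulin with GAPDH as loading control. Densitometric acetyl-tubulin/GAPDH ratio is expressed as % of vehicle-treated mice; significance is set at p<0.05.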

Histone deacetylase 1 [10] = molecular target: T1, Histone deacetylase 1; assay: Inhibition of HDAC1 in HEK293 cells assessed as increase in histone H3 acetylation at 5 uM after 24 hrs by Western blot method; type: cell-based; summary of the method: as §3
Liver [11] = assay: Prodrug conversion in mouse liver microsomes assessed as N-[4-[(5,7-Dichloroquinolin-8-yl)amino]butyl]-2-mercaptoacetamide formation measured over 60 mins; type: ADME, microsome; conditions: 1 h; summary of the method: as §2
Liver [12] = assay: Prodrug conversion in human liver microsomes assessed as N-[4-[(5,7-Dichloroquinolin-8-yl)amino]butyl]-2-mercaptoacetamide formation measured over 60 mins; type: ADME, microsome; conditions: 1 h; summary of the method: as §2

T1 sequence (Q13547 whole entry): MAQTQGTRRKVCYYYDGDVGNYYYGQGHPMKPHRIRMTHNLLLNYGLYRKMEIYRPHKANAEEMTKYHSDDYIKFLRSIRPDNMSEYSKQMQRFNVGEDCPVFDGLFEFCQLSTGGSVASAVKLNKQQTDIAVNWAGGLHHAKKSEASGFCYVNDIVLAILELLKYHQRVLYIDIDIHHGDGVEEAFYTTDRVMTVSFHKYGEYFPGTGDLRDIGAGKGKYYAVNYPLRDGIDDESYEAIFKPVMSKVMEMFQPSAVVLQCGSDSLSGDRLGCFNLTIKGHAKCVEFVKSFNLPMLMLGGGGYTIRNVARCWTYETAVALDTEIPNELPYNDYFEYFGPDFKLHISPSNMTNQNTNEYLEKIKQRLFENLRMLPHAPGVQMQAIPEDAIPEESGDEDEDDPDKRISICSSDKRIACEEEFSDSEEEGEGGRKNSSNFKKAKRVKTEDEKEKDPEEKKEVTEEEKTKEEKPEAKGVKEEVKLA

pIC50 (Histone deacetylase 1 [1]) | Ratio IC50 (Homo sapiens) | pIC50 [2] | remaining at 1 h [3] | remaining at 1 h [4] | half-life [5] | half-life [6] | Drug metabolism (Liver [7]) | Drug metabolism (Liver [8]) | inhibition [9] | inhibition (Histone deacetylase 1 [10]) | Drug metabolism (Liver [11]) | Drug metabolism (Liver [12]) | Structure (SMILES) | Activity (Mus musculus)
< 4.52 | > 124 | 6.62 |  |  |  |  |  |  |  |  |  |  | O=C(CS)NCCCCCCn1cc(Cl)c2cc(Cl)c(Cl)cc21 | 
4.53 | 450 | 7.19 |  |  |  |  |  |  |  |  |  |  | O=C(CS)NCCCCCCn1ccc2cc(F)c(Cl)cc21 | 
4.54 | 18 | 5.80 | 33.3% | 44.3% | 48.8 min | 70 min |  |  |  |  |  |  | CC(C)c1cn(CCCCCCNC(=O)CS)c2cc(Cl)c(Cl)cc12 | 
< 4.52 | > 901 | 7.48 |  |  |  |  |  |  |  |  |  |  | O=C(CS)NCCCCCOc1c(Cl)cc(Cl)c2cccnc12 | 
 |  |  | < 1% | < 1% | < 1 min | < 1 min | Metabolite_Detected | Metabolite_Detected | Dose-dependent effect |  |  |  | CC(C)C(=O)SCC(=O)NCCCCCn1ccc2cc(Cl)c(Cl)cc21 | 
5.16 |  | 8.55 | 22.3% | 61.7% | 32.2 min | 91.2 min |  |  |  |  |  |  | O=C(CS)NCCCCNc1c(Cl)cc(Cl)c2cccnc12 | 
 |  |  | 40.5% | 18.2% | 49.5 min | 24.8 min | Metabolite_Detected | Metabolite_Detected | Dose-dependent effect | Active |  |  | O=C(CSSCC(=O)NCCCCCn1ccc2cc(Cl)c(Cl)cc21)NCCCCCn1ccc2cc(Cl)c(Cl)cc21 | 40%
5.13 | 657 | 7.94 | 25.3% | 29.5% | 35.2 min | 41.3 min |  |  | Dose-dependent effect |  |  |  | O=C(CS)NCCCCCn1ccc2cc(Cl)c(Cl)cc21 | 
5.18 | 444 | 7.83 | 32.1% | 39.6% | 42.5 min | 51 min |  |  |  |  |  |  | O=C(CS)NCCCCCNc1c(Cl)cc(Cl)c2cccnc12 | 
 |  |  | 8.5% | 18.2% | 20.7 min | 25.9 min |  |  | Dose-dependent effect | Active | Metabolite_Detected | Metabolite_Detected | O=C(CSSCC(=O)NCCCCNc1c(Cl)cc(Cl)c2cccnc12)NCCCCNc1c(Cl)cc(Cl)c2cccnc12 | 30%
< 4.52 | > 470 | 7.19 |  |  |  |  |  |  |  |  |  |  | O=C(CS)NCCCCCCn1ccc2cc(Cl)c(Cl)cc21 | 
 |  | 6.27 |  |  |  |  |  |  |  |  |  |  | O=C(CS)NCC(S)CCCn1ccc2cc(Cl)c(Cl)cc21 (stereo unspecified) | 

Source: ChEMBL document CHEMBL3997851, “Design and Synthesis of Mercaptoacetamides as Potent, Selective, and Brain Permeable Histone Deacetylase 6 Inhibitors” (ACS Med Chem Lett, 2017)
